Screening data: PubChem, several laboratories
The list is not random: actives were taken first. Their share in the collection is about 3.8%.
NPY-Y2 antag – blocks the human neuropeptide Y Y2 receptor. P49146. NPY-Y2 expressing cells, antagonist mode. inhibition, % at 2.7 µM. 140,000 tested, 0.99% active. AID 793; in the data active means inhibition above about 17%;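 further: 0% = vehicle with agonist challenge and 100% = reference antagonist with challenge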
Target sequence (P49146 whole entry, looked up): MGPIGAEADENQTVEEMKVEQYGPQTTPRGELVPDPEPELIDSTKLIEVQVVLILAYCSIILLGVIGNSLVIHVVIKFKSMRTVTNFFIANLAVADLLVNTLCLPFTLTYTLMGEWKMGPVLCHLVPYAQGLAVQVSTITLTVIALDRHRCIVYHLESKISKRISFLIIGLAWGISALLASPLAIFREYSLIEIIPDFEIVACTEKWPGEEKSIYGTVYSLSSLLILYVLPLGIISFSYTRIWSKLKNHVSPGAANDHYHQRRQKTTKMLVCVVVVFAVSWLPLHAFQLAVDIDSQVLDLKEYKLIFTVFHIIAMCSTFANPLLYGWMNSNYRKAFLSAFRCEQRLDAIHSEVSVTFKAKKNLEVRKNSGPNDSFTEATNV
NPY-Y1 PAM-ag – potentiates or activates human NPY-Y1 receptor; NPY-Y1 expressing cells, potentiator/agonist activation; activation, % at 3.6 µM; 220,000 tested, 0.37% active; AID 1304; in the data active means activation above about 33%, passing the limit was not always enough;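 further: cells stimulated with NPY at EC10 then isoproterenol at EC100; 0% = low agonist plus stimulus and 100% = saturating agonist plus stimulus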
NPY Y1 blocker – blocks the human neuropeptide Y Y1 receptor | 200,000 tested, 1% active | HEK293-CNG Y1 cells, membrane potential fluorescence; NPY at EC95, then isoproterenol | inhibition, % at 3.6 µM | P25929 | AID 1040;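 active means inhibition above the campaign mean inhibition of all tested compounds plus 3 SD, cut at about 20% in these data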;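 further: 0% = DMSO wells given NPY plus isoproterenol and 100% = isoproterenol alone without NPY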
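Material: HEK293 cells co-expressing NPY Y1 receptor and cyclic-nucleotide gated channel. Timing: compound incubation 1 h at room temperature, readout 45 min post-stimulation. Signal: fluorescence, membrane potential probe.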
RAM network inh – blocks the yeast RAM network. S. cerevisiae dse1pr::URA3 reporter, 5-FOA growth OD615, 2 d; analog-sensitive cbk1-as2 kinase mutant strain. AID 868. inhibition, % at 50 µM. 190,000 tested, 1.8% active;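 active means inhibition above a set limit, 3 SD over mean compound inhibition, cut at about 8.4% in these data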;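 further: 0% = DMSO-only wells with no growth and 100% = 10 µM 1-NA-PP1 full growth; inhibition rescues growth on 5-FOA so higher OD means more RAM inhibition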
NPY-Y2 PAM-ag – potentiators or agonists of human neuropeptide Y receptor Y2; 220,000 tested, 0.45% active; AID 1359; activation, % at 3.6 µM; cells expressing NPY-Y2, potentiator/agonist read-out; P49146; in the data active means activation above about 27%;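 further: cells stimulated with NPY near EC25 plus isoproterenol at EC100; 0% = vehicle plus submaximal agonist and 100% = vehicle plus saturating agonist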
INS promoter inh – TRM-6 insulin promoter activity inhibition | TRM-6 cells, insulin promoter-eGFP reporter, imaging; reporter expression induced with tamoxifen | 130,000 tested, 0.9% active | inhibition, % at 2 µM;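 active means inhibition above the mean plus 3 SD, with well images judged a real hit on visual review, cut at about 60% in these data, passing the limit was not always enough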
An asterisk follows results filed as active; x = no result shown; ! = not active in a repeat.

SMILES	NPY-Y2 antag	NPY-Y1 PAM-ag	NPY Y1 blocker	RAM network inh	NPY-Y2 PAM-ag	INS promoter inh
COc1ccc(N=Cc2c(O)ccc3ccccc23)cc1	x	5.4	3.1	-1.9	6.5	x
COc1ccc(Nc2nc(N)c([N+](=O)[O-])c(NCCO)n2)cc1	x	20.2	x	x	24.2	x
CN(C)S(=O)(=O)c1ccc(C(=O)OCC(=O)c2ccc(OC(F)F)cc2OC(F)F)cc1	1.0	-0.6	2.5	10.8*	5.1	16.1
CN(C)c1ccc(-c2nn3c(C4CCCCC4)nnc3s2)cc1	4.8	-6.9	3.8	8.6*	-0.1	x
Cc1cc(N2CCOCC2)nc2ccc(NC(=S)N3CCCCC3C)cc12 (centres undefined)	x	9.2	-1.2	0.3	-5.8	72.7*
CCCCOc1ccc(C(=O)Nc2ccc(C)cc2[N+](=O)[O-])cc1	6.5	-32.8	-1.1	9.1*	-1.8	-53.3
CSC(=NC#N)N1CCN(c2cccc(Cl)c2)CC1	3.5	7.7	1.0	0.7	2.4	0.0
Cc1cc(C(=O)N(CCC#N)Cc2cccs2)no1	x	11.5	x	x	-2.3	x
O=C(NC1CCCC1)C1c2ccccc2C(=O)N1CCCN1CCOCC1 (centres undefined)	2.1	-16.6	1.4	-0.4	0.4	60.0*
Cc1ccc(-n2c(C)cc(C=C(C#N)C#N)c2C)cc1	18.2*	-25.2	31.7*	2.7	-13.1	-37.2
CC1CCC(C(C)C)C(OCC(O)CN2CCOCC2)C1 (centres undefined)	4.3	73.8*	-6.5	-0.2	76.3*	-78.6
CCc1cc2c(=O)c(-c3nc4ccccc4[nH]3)coc2cc1OC(=O)N1CCOCC1	0.1	14.5	-3.2	10.8*	0.5	x
COc1ccc(OC)c(NC(=O)c2cc3c(Cl)nc4ccccc4c3s2)c1	5.3	-18.5	11.2	9.9*	-12.2	-2.6
COc1ccccc1Cn1c(=O)c2ccccc2n2c(SCc3csc(C)n3)nnc12	-1.9	13.1	4.8	2.8	7.4	x
Clc1ccccc1CN(Cc1ccccc1)C(c1cccs1)c1nnnn1C1CCCC1 (centres undefined)	4.6	-41.5	1.8	5.6	-3.0	x
O=C(NNS(=O)(=O)c1ccc(Br)cc1)c1cccs1	x	8.8	7.8	-0.8	-5.2	x
O=C(C(Cc1ccccc1)n1cccc1)N1CCN(c2ccccc2)CC1 (centres undefined)	7.5	-0.2	5.7	2.4	-8.3	x
c1ccc(Nc2nc3ccccc3o2)cc1	1.3	4.2	-6.2	-0.5	-1.5	67.9*
Cc1ccc(S(=O)(=O)O/N=C2\CCCc3ccccc32)cc1	2.0	-8.2	4.2	-0.6	-1.0	-11.4
CCN(CC)c1nc2ccccc2[nH]c1=O	x	0.6	x	x	11.8	x
CC1CCN(CCOc2cccc(Br)c2)CC1	4.9	-31.8	5.0	2.3	-5.4	23.1
CC(C)N=C1NN=C(c2cccs2)CS1	x	-0.4	7.3	1.8	-8.7	42.9
CCN1C(=O)/C(=C\c2nc3ccccc3c(=O)n2-c2ccccc2)c2ccccc21	-0.3	-27.4	5.5	9.6*	-4.8	-8.3
CN(C)S(=O)(=O)c1cc(NC(=O)COC(=O)Cc2cccc3ccccc23)ccc1Cl	2.8	-5.7	5.4	8.7*	1.5	x
CCCCNS(=O)(=O)c1ccc2nc(SCC(=O)Nc3cccc(F)c3)[nH]c2c1	-1.4	-11.3	0.9	-0.1	13.3	15.4
SMILES	NPY-Y2 antag	NPY-Y1 PAM-ag	NPY Y1 blocker	RAM network inh	NPY-Y2 PAM-ag	INS promoter inh
O=C(O)CCCCCN1C(=O)C(O)=C(C(=O)/C=C/c2ccccc2)C1c1cccc([N+](=O)[O-])c1 (centres undefined)	x	11.9	3.7	4.7	8.8	-11.6
COc1ccc(NC(=O)c2ccc(OC(F)F)cc2)cc1Cl	2.6	-13.6	6.3	6.2	-3.5	-12.5
CCC(C(=O)OCC(=O)Nc1ccc(Cl)c(S(=O)(=O)N(C)C)c1)c1ccccc1 (centres undefined)	1.6	-21.7	12.4	10.3*	3.4	-11.1
CC(=O)c1ccc(NC(=O)CCCN2C(=O)/C(=C/C(C)=C/c3ccccc3)SC2=S)cc1	-0.9	12.8	2.9	10.4*	8.5	0.0
COC(=O)/C=c1/s/c(=C(/C#N)C(=O)N2CCOCC2)n(-c2ccccc2)c1=O	-2.2	-2.7	0.2	1.5	3.9	12.9
COc1cnc(NS(=O)(=O)c2ccc(N)cc2)nc1	1.9	1.8	-2.4	0.0	5.8	-36.4
COc1cccc(OCC(=O)N(Cc2nc(-c3ccc(Cl)cc3)no2)C(C)C)c1	11.7	-42.2	7.5	10.4*	-43.4	x
COc1cccc(Nc2nc3ccccc3n2C(C)C)c1	3.1	2.4	7.6	1.4	4.2	61.5*
CCN(CC)S(=O)(=O)c1ccc(-c2nnc(SC)o2)cc1	1.1	-9.0	1.2	-0.1	-1.4	-25.0
CC(/C=C1\SC(=S)N(CC(=O)N2CCN(c3ccccc3)CC2)C1=O)=C\c1ccccc1	3.8	-1.0	6.4	9.8*	-4.0	-17.2
C=CCNc1nc(SCC=C)nc2ccsc12	0.8	13.9	6.7	-0.5	-7.5	83.3*
Cc1ccc(-n2c(SCC(=O)Nc3cccc(S(=O)(=O)NC4=NCCCCC4)c3)nc3ccccc3c2=O)cc1	2.8	8.2	-0.2	9.8*	4.4	x
c1csc(COc2ccccc2CNC2CCCCC2)c1	31.4*	9.3	23.5*	0.5	14.0	x
Cc1[nH]c2ccc(-c3n[nH]c(=S)n3-c3ccc(Br)cc3)cc2c1C	x	25.1	1.7	10.2*	12.5	28.6
CC1CCCN(c2ccc(C(=O)NCc3ccc4c(c3)OCO4)cc2[N+](=O)[O-])C1 (centres undefined)	7.8	-19.3	0.3	8.5*	-15.0	x
C=CCn1c(C(C)NC(=O)c2cccs2)n[nH]c1=S (centres undefined)	10.4	14.1	1.9	1.0	-2.8	15.4
CC1CCCC(C)N1C(=O)Cn1cc(/C=C2/C(=O)Nc3ccccc32)c2ccccc21 (centres undefined)	7.5	16.5	-4.0	4.8	-5.0	10.7
Cc1nnsc1C(=O)N1CCN(c2cc(C(F)(F)F)ccn2)CC1	x	6.9	x	x	-1.1	x
CCc1ccccc1NS(=O)(=O)c1ccc2[nH]cc(C(=O)NCC3CCCO3)c(=O)c2c1 (centres undefined)	-0.4	15.7	-4.0	3.8	-4.4	x
CCOC(=O)[C@@H]1C(c2c(OC)cc(OC)cc2OC)=NO[C@@H]1C(=O)OCC	-0.1	69.5*	-7.1	2.0	32.8*	11.1
COc1ccc(OC(C)C(=O)Nc2ccccc2C(F)(F)F)cc1 (centres undefined)	-0.3	-4.5	0.3	-0.2	8.8	-9.1
Cc1ccc(O)c(-c2cc(C(=O)Nc3ccc(S(=O)(=O)N4CC(C)OC(C)C4)cc3)[nH]n2)c1 (centres undefined)	-3.1	32.3	-7.5	8.9*	18.1	-23.7
CC(C)(C)c1ccc(CN2C3=NCCCN3c3ccccc32)cc1	19.6*	-62.7	25.4*	1.0	-34.7	-61.5
CNC(=O)CSc1nnc(-c2ccccn2)n1Cc1ccco1	x	16.2	x	x	20.8	x
O=C(O)c1cc(-c2ccc3c(c2)OCO3)nc2ccccc12	5.2	1.9	5.5	-0.7	-5.4	13.0
CN(C)CCCNC(=O)/C=C/c1ccc2c(c1)OCO2	3.0	8.9	3.9	1.0	11.6	13.2
COc1ccc(N(C(C)C(=O)Nc2cccnc2)S(C)(=O)=O)cc1 (centres undefined)	x	8.5	4.4	-0.7	4.0	x
